Measured values as given in ChEMBL document CHEMBL1138552, “Synthesis of modified pyrimidine bases and positive impact of chemically reactive substituents on their in vitro antiproliferative activity” (Eur J Med Chem, 2009).

Columns and labels:
[1] = tested on: HeLa; assay: Growth inhibition of human HeLa cells after 72 hrs by MTT assay; format: functional, cell-based
In short: (§1)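 Cells were seeded on day 0 at 1 × 10⁴–3 × 10⁴ cells/mL according to doubling time. Compound was added in 10-fold dilutions (10⁻⁸–10⁻⁴ M) from DMSO stocks (final DMSO ≤0.25%, solvent control run) and incubated 72 h. Percentage of growth was calculated, four parallel samples in three experiments. IC50 was derived by linear regression between the concentrations bracketing PG 50; if none fell below, the result was reported as >highest concentration.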

[2] = tested on: MIA PaCa-2; assay: Growth inhibition of human MIAPaCa2 cells after 72 hrs by MTT assay; format: functional, cell-based; conditions: MIA PaCa-2, 72 h; in short: as §1
[3] = tested on: SW-620; assay: Growth inhibition of human SW620 cells after 72 hrs by MTT assay; format: functional, cell-based; conditions: SW-620, 72 h; in short: as §1
[4] = tested on: MCF7; assay: Growth inhibition of human MCF7 cells after 72 hrs by MTT assay; format: functional, cell-based; conditions: MCF7, 72 h
In short: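 Cells were seeded on day 0 at 1 × 10⁴–3 × 10⁴ cells/mL according to doubling time. Percentage of growth was calculated, four parallel samples in three experiments. IC50 was derived by linear regression between the concentrations bracketing PG 50; if none fell below, the result was reported as >highest concentration.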

[5] = tested on: NCI-H460; assay: Growth inhibition of human H460 cells after 72 hrs by MTT assay; format: functional, cell-based; conditions: NCI-H460, 72 h; in short: as §1
[6] = tested on: HeLa; assay: Cell cycle arrest in human HeLa cells assessed as accumulation at subG1 phase at 10 uM after 72 hrs by flow cytometry; format: functional
In short: (§2)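 HeLa cells seeded at 2 × 10⁵ per well; compound added after 24 h. At 24, 48 and 72 h, attached and floating cells were pooled, PBS-washed, fixed in 70% ethanol, then stained with propidium iodide plus RNase A. Flow cytometry counted 20 000 events, and phase percentages came from DNA histograms. At least two experiments in triplicate; Student t-test (p < 0.05).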

[7] = tested on: HeLa; assay: Cell cycle arrest in human HeLa cells assessed as accumulation at subG1 phase at 10 uM after 48 hrs by flow cytometry; format: functional; in short: as §2
[8] = tested on: HeLa; assay: Cell cycle arrest in human HeLa cells assessed as accumulation at subG1 phase at 10 uM after 24 hrs by flow cytometry; format: functional; in short: as §2
[9] = tested on: HeLa; assay: Cell cycle arrest in human HeLa cells assessed as accumulation at G2/M phase at 10 uM after 48 hrs by flow cytometry; format: functional; in short: as §2
[10] = tested on: HeLa; assay: Cell cycle arrest in human HeLa cells assessed as accumulation at G2/M phase at 10 uM after 72 hrs by flow cytometry; format: functional; in short: as §2
[11] = tested on: HaCaT; assay: Growth inhibition of human HaCaT cells after 72 hrs by MTT assay; format: cell-based; in short: as §1
[12] = tested on: HeLa; assay: Cell cycle arrest in human HeLa cells assessed as accumulation at G2/M phase at 10 uM after 24 hrs by flow cytometry; format: functional; in short: as §2
[13] = tested on: HeLa; assay: Cell cycle arrest in human HeLa cells assessed as accumulation at S phase at 10 uM after 72 hrs by flow cytometry; format: functional; in short: as §2
[14] = tested on: HeLa; assay: Cell cycle arrest in human HeLa cells assessed as accumulation at S phase at 10 uM after 48 hrs by flow cytometry; format: functional; in short: as §2
[15] = tested on: HeLa; assay: Cell cycle arrest in human HeLa cells assessed as accumulation at S phase at 10 uM after 24 hrs by flow cytometry; format: functional; in short: as §2
[16] = tested on: HeLa; assay: Cell cycle arrest in human HeLa cells assessed as accumulation at G0/G1 phase at 10 uM after 72 hrs by flow cytometry; format: functional; in short: as §2
[17] = tested on: HeLa; assay: Cell cycle arrest in human HeLa cells assessed as accumulation at G0/G1 phase at 10 uM after 48 hrs by flow cytometry; format: functional; in short: as §2
[18] = tested on: HeLa; assay: Cell cycle arrest in human HeLa cells assessed as accumulation at G0/G1 phase at 10 uM after 24 hrs by flow cytometry; format: functional; in short: as §2
[19] = tested on: HeLa; assay: Cell cycle arrest in human HeLa cells assessed as accumulation at subG1 phase at 20 uM after 48 hrs by flow cytometry; format: functional
In short: (§3)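 Seeded 2 × 10⁵ cells per well; compound added after 24 h. At 24, 48 and 72 h post-treatment, attached cells were trypsinized and pooled with floating cells. Cells were PBS-washed, fixed in 70% ethanol, then stained with propidium iodide plus RNase A. DNA histograms came from 20 000 events per sample and gave the phase percentages. At least two experiments were run in triplicate, with Student t-test (p < 0.05).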

[20] = tested on: HeLa; assay: Cell cycle arrest in human HeLa cells assessed as accumulation at subG1 phase at 20 uM after 24 hrs by flow cytometry; format: functional; in short: as §3
[21] = tested on: HeLa; assay: Cell cycle arrest in human HeLa cells assessed as accumulation at subG1 phase at 20 uM after 72 hrs by flow cytometry; format: functional; in short: as §3
[22] = tested on: HeLa; assay: Cell cycle arrest in human HeLa cells assessed as accumulation at G0/G1 phase at 20 uM after 24 hrs by flow cytometry; format: functional; in short: as §3
[23] = tested on: HeLa; assay: Cell cycle arrest in human HeLa cells assessed as accumulation at G0/G1 phase at 20 uM after 48 hrs by flow cytometry; format: functional; in short: as §3
[24] = tested on: HeLa; assay: Cell cycle arrest in human HeLa cells assessed as accumulation at G0/G1 phase at 20 uM after 72 hrs by flow cytometry; format: functional; in short: as §3
[25] = tested on: HeLa; assay: Cell cycle arrest in human HeLa cells assessed as accumulation at S phase at 20 uM after 24 hrs by flow cytometry; format: functional; in short: as §3
[26] = tested on: HeLa; assay: Cell cycle arrest in human HeLa cells assessed as accumulation at S phase at 20 uM after 48 hrs by flow cytometry; format: functional; in short: as §3
[27] = tested on: HeLa; assay: Cell cycle arrest in human HeLa cells assessed as accumulation at S phase at 20 uM after 72 hrs by flow cytometry; format: functional; in short: as §3
[28] = tested on: HeLa; assay: Cell cycle arrest in human HeLa cells assessed as accumulation at G2/M phase at 20 uM after 24 hrs by flow cytometry; format: functional; in short: as §3
[29] = tested on: HeLa; assay: Cell cycle arrest in human HeLa cells assessed as accumulation at G2/M phase at 20 uM after 48 hrs by flow cytometry; format: functional; in short: as §3
[30] = tested on: HeLa; assay: Cell cycle arrest in human HeLa cells assessed as accumulation at G2/M phase at 20 uM after 72 hrs by flow cytometry; format: functional; in short: as §3

Compound | IC50 [1] [µM] | IC50 [2] [µM] | IC50 [3] [µM] | IC50 [4] [µM] | IC50 [5] [µM] | further results
N[C@H](CSCC(=O)Nc1c[nH]c(=O)[nH]c1=O)C(=O)O | 86 | 80 | 70 | > 100 | > 100 | –
Cc1ccc(S(=O)(=O)Nc2ccn(C)c(=O)n2)cc1 | > 100 | > 100 | > 100 | > 100 | > 100 | –
O=c1ccn(COC(CO)CO)c(=O)[nH]1 | > 100 | > 100 | > 100 | > 100 | > 100 | –
Cc1ccc(S(=O)(=O)Nc2cc[nH]c(=O)n2)cc1 | > 100 | > 100 | > 100 | 27 | > 100 | –
CSc1cc[nH]c(=O)n1 | > 100 | > 100 | > 100 | > 100 | > 100 | –
O=c1[nH]cc(F)c(=O)[nH]1 [FLUOROURACIL] | 4 | 10 | 9 | – | 2 | Activity [6]: 26%; Activity [7]: 12%; Activity [8]: 10%; Activity [9]: 0%; Activity [10]: 0%; IC50 [11]: 0.4 µM; Activity [12]: 1%; Activity [13]: 43%; Activity [14]: 41%; Activity [15]: 39%; Activity [16]: 57%; Activity [17]: 59%; Activity [18]: 60%
O=C(CCl)Nc1cn(COC(CO)CO)c(=O)[nH]c1=O | 12 | 18 | 19 | 32 | 24 | IC50 [11]: > 100 µM
Nc1cn(COC(CO)CO)c(=O)[nH]c1=O | > 100 | > 100 | > 100 | > 100 | > 100 | –
NCC(=O)Nc1c[nH]c(=O)[nH]c1=O | > 100 | > 100 | > 100 | > 100 | > 100 | –
Cc1cc(=O)[nH]c(=O)n1COC(CO)CO | > 100 | > 100 | > 100 | > 100 | > 100 | –
O=c1[nH]c(=O)n(COC(CO)CO)cc1I [IODACYCLUR] | 30 | > 100 | > 100 | > 100 | > 100 | –
Cn1ccc(N)nc1=O | 12 | > 100 | > 100 | > 100 | > 100 | –
COc1ccc(CSCCN(CCSCc2ccc(OC)cc2)CC(=O)Nc2c[nH]c(=O)[nH]c2=O)cc1 | 4 | 3 | 70 | > 100 | 76 | IC50 [11]: 9 µM; Activity [19]: 24%; Activity [20]: 17%; Activity [21]: 58%; Activity [22]: 56%; Activity [23]: 59%; Activity [24]: 43%; Activity [25]: 24%; Activity [26]: 27%; Activity [27]: 44%; Activity [28]: 20%; Activity [29]: 13%; Activity [30]: 13%
Cn1cc(CO)c(N)nc1=O | > 100 | > 100 | > 100 | > 100 | > 100 | –
CC(C)(C)OC(=O)NCCNCC(=O)Nc1c[nH]c(=O)[nH]c1=O | 50 | 50 | 50 | > 100 | > 100 | –
Cc1c(I)c(=O)[nH]c(=O)n1COC(CO)CO [IODMETACYCLUR] | 73 | > 100 | > 100 | > 100 | > 100 | –
O=c1[nH]c(=O)n(COC(CO)CO)cc1O | > 100 | > 100 | > 100 | > 100 | > 100 | –
O=c1nc(NO)cc[nH]1 [N4-hydroxycytosine] | > 100 | > 100 | > 100 | > 100 | > 100 | –
O=C(CCl)Nc1c[nH]c(=O)[nH]c1=O | 4 | 17 | 12 | 15 | 14 | IC50 [11]: > 100 µM; Activity [19]: 14%; Activity [20]: 12%; Activity [21]: 25%; Activity [22]: 50%; Activity [23]: 48%; Activity [24]: 50%; Activity [25]: 43%; Activity [26]: 45%; Activity [27]: 48%; Activity [28]: 6%; Activity [29]: 7%; Activity [30]: 8%
